Test results as given in ChEMBL document CHEMBL1145132, “N-hydroxy-3-phenyl-2-propenamides as novel inhibitors of human histone deacetylase with in vivo antitumor activity: discovery of (2E)-N-hydroxy-3-[4-[[(2-hydroxyethyl)[2-(1H-indol-3-yl)ethyl]amino]methyl]phenyl]-2-propenamide (NVP-LAQ824)” (J Med Chem, 2003).
Where “and” joins values, the source holds several entries; their conditions need not be identical. Identical values can stand only once.

Experiments:
Mus musculus [1] = assay: Compound was tested in vivo for efficacy in athymic mice bearing HCT116 subcutaneous tumor xenografts at a dose of 30 mg/kg and change in the body weight of the mouse was evaluated; type: functional
Outline: (§1)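 Female outbred athymic nu/nu mice, ≈10⁶ HCT116 cells injected sc in right axillary region under anesthesia; treatment began when tumors ≈100 mm³ (day 13 post-implant), groups of eight balanced on tumor volume. Compound given iv as lactate salt in 10% DMSO/D5W, qd 5×/week for 15 doses. Individual body weights recorded once weekly; % change from start reported.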

Mus musculus [2] = assay: Compound was tested in vivo for maximum tolerated dose (MTD) that resulted in no deaths when administered intravenously for five days; type: functional
Outline: (§2)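 Athymic mice, four per group, dosed iv once daily for five consecutive days, up to a maximum of 200 mg/kg/day. Compound given as the lactate salt in 10% DMSO in 5% dextrose/water (final DMSO 10%). MTD taken as the highest dose that caused no deaths.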

HCT-116 = assay: Inhibitory activity against HCT116 human colon cell growth; type: functional, cell-based
NCI-H1299 = assay: Inhibitory activity against H1299 human lung carcinoma cell growth; type: functional, cell-based
Mus musculus [3] = assay: Ratio of the change in tumor volume of treated animals to the change in tumor volume of control animals at a dose of 30 mg/kg; type: functional
Outline: (§3)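 HCT116 sc xenografts (≈10⁶ cells) in female athymic nude mice, eight per group, treated from ≈100 mm³ tumors with iv lactate salt in 10% DMSO/D5W qd 5×/week for 10 or 15 doses. Tumors measured weekly; % T/C = change in treated tumor volume over change in vehicle-control tumor volume; one-tailed Student's t-test.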

Histone deacetylase = assay: Inhibitory activity against histone deacetylase (HDAC) enzyme obtained from H1299 human lung carcinoma cell lysates
Mus musculus [4] = assay: Ratio of the change in tumor volume of treated animals to the change in tumor volume of control animals at a dose of 50 mg/kg; type: functional; outline: as §3
Mus musculus [5] = assay: Compound was tested in vivo for efficacy in athymic mice bearing HCT116 subcutaneous tumor xenografts at a dose of 100 mg/kg and change in the body weight of the mouse was evaluated; type: functional; details: route intravenous; outline: as §1
Mus musculus [6] = assay: Ratio of number of deaths of mice to the number of mice tested was determined at a dose of 10 mg/kg; dead/total = 0 / 8; type: functional
Outline: (§4)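 Female outbred athymic nu/nu mice, eight per group, carrying subcutaneous right-axillary HCT116 (≈10⁶ cells) or A549 (≈10⁷ cells) xenografts, started treatment at ≈100 mm³ tumour volume. Drug given as lactate salt in 10% DMSO/D5W, iv qd 5×/week for 15 doses. Body weights and tumours recorded weekly; deaths counted per group as dead/total.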

Mus musculus [7] = assay: Ratio of number of deaths of mice to the number of mice tested was determined at a dose of 100 mg/kg; dead/total = 0 / 8; type: functional; outline: as §4
Mus musculus [8] = assay: Compound was tested in vivo for efficacy in athymic mice bearing HCT116 subcutaneous tumor xenografts at a dose of 10 mg/kg and change in the body weight of the mouse was evaluated; type: functional; details: route intravenous; outline: as §1
Mus musculus [9] = assay: Compound was tested in vivo for efficacy in athymic mice bearing HCT116 subcutaneous tumor xenografts at a dose of 25 mg/kg and change in the body weight of the mouse was evaluated; type: functional
Mus musculus [10] = assay: Compound was tested in vivo for efficacy in athymic mice bearing HCT116 subcutaneous tumor xenografts at a dose of 50 mg/kg and change in the body weight of the mouse was evaluated; type: functional; details: route intravenous; outline: as §1
Mus musculus [11] = assay: Ratio of the change in tumor volume of treated animals to the change in tumor volume of control animals at a dose of 100 mg/kg; type: functional; outline: as §3
Mus musculus [12] = assay: Ratio of the change in tumor volume of treated animals to the change in tumor volume of control animals at a dose of 25 mg/kg; type: functional; outline: as §3
Mus musculus [13] = assay: Ratio of number of deaths of mice to the number of mice tested was determined at a dose of 50 mg/kg; dead/total = 0 / 8; type: functional; outline: as §4
Mus musculus [14] = assay: Ratio of the change in tumor volume of treated animals to the change in tumor volume of control animals at a dose of 10 mg/kg; type: functional; outline: as §3
Mus musculus [15] = assay: Compound was tested for efficacy in athymic mice bearing HCT116 subcutaneous tumor xenografts at a dose of 50 mg/kg and change in the body weight of the mouse was evaluated; type: functional; outline: as §1
Mus musculus [16] = assay: Compound was tested for maximum tolerated dose (MTD) that resulted in no deaths when administered intravenously for five days; type: functional; outline: as §2
Mus musculus [17] = assay: Ratio of the change in tumor volume of treated animals to the change in tumor volume of control animals at a dose of 20 mg/kg; type: functional; outline: as §3
Mus musculus [18] = assay: Compound was tested in vivo for efficacy in athymic mice bearing HCT116 subcutaneous tumor xenografts at a dose of 20 mg/kg and change in the body weight of the mouse was evaluated; type: functional; outline: as §1
Mus musculus [19] = assay: Compound was tested for efficacy in athymic mice bearing HCT116 subcutaneous tumor xenografts at a dose of 10 mg/kg and change in the body weight of the mouse was evaluated; type: functional; outline: as §1
Mus musculus [20] = assay: Compound was tested for efficacy in athymic mice bearing HCT116 subcutaneous tumor xenografts at a dose of 45 mg/kg and change in the body weight of the mouse was evaluated; type: functional
Mus musculus [21] = assay: Ratio of the change in tumor volume of treated animals to the change in tumor volume of control animals at a dose of 45 mg/kg; type: functional; outline: as §3
Mus musculus [22] = assay: Ratio of the change in tumor volume of treated animals to the change in tumor volume of control animals at a dose of 75 mg/kg; type: functional; outline: as §3
Mus musculus [23] = assay: Compound was tested for efficacy in athymic mice bearing HCT116 subcutaneous tumor xenografts at a dose of 75 mg/kg and change in the body weight of the mouse was evaluated; type: functional

| SMILES | IC50 (HCT-116) [nM] | IC50 (NCI-H1299) [nM] | IC50 (Histone deacetylase) [nM] | also measured |
| --- | --- | --- | --- | --- |
| O=C(/C=C/c1ccc(CNCCc2cnc3ccccc3c2)cc1)NO | 40 | 500 | 67 | Body weight change (Mus musculus [1]): -5.4%; MTD (Mus musculus [2]): 30 mg/kg; T/C (Mus musculus [3]): 77% |
| O=C(/C=C/c1ccc(CNCCCc2c[nH]c3ccccc23)cc1)NO | 100 | 1000 | 53 |  |
| O=C(/C=C/c1ccc(CNCCc2c[nH]c3ccc(F)cc23)cc1)NO | 30 | 310 | 14 | T/C (Mus musculus [4]): 13%; MTD (Mus musculus [2]): 100 mg/kg; Body weight change (Mus musculus [5]; 100 mg/kg): 6.7% and 7.5%; Ratio (Mus musculus [6]): 0; Ratio (Mus musculus [7]): 0; Body weight change (Mus musculus [8]): -6.4%; Body weight change (Mus musculus [9]): -6.6%; Body weight change (Mus musculus [10]): -1.7%; T/C (Mus musculus [11]; 100 mg/kg): 16% and 8%; T/C (Mus musculus [12]): 19%; Ratio (Mus musculus [13]): 0; T/C (Mus musculus [14]): 40% |
| O=C(/C=C/c1ccc(CNCCc2coc3ccccc23)cc1)NO | 30 | 180 | 16 | T/C (Mus musculus [4]): 49%; MTD (Mus musculus [2]): 50 mg/kg; Body weight change (Mus musculus [10]): 0.5% |
| CC(Cc1c[nH]c2ccccc12)NCc1ccc(/C=C/C(=O)NO)cc1 (stereo not drawn) | 20 | 410 | 24 |  |
| COc1ccccc1NCCNCc1ccc(/C=C/C(=O)NO)cc1 | 170 | 2160 | 111 |  |
| O=C(/C=C/c1ccc(CNCc2c[nH]c3ccccc23)cc1)NO | 160 | 2200 | 59 |  |
| CC(NCCc1c[nH]c2ccccc12)c1ccc(/C=C/C(=O)NO)cc1 (stereo not drawn) | 15 | 480 | 23 |  |
| O=C(/C=C/c1ccc(CN2CCC(c3c[nH]c4ccccc34)CC2)cc1)NO | 110 | 900 | 53 |  |
| O=C(/C=C/c1ccc(CNCCOc2ccccc2)cc1)NO | 160 | 1530 | 69 |  |
| O=C(/C=C/c1ccc(CNCCCn2c3ccccc3c3ccccc32)cc1)NO | 160 | 1100 | 79 |  |
| O=C(/C=C/c1ccc(CNCCc2c[nH]c3ccc(OCc4ccccc4)cc23)cc1)NO | 40 | 65 |  | T/C (Mus musculus [4]): 45%; Body weight change (Mus musculus [15]): -3%; MTD (Mus musculus [16]): 50 mg/kg |
| O=C(/C=C/c1ccc(CNCCc2cn(CC3CC3)c3ccccc23)cc1)NO | 30 | 250 | 84 | MTD (Mus musculus [2]): 20 mg/kg; T/C (Mus musculus [17]): 81%; Body weight change (Mus musculus [18]): -0.9% |
| COc1ccc2[nH]cc(CCNCc3ccc(/C=C/C(=O)NO)cc3)c2c1 | 30 | 580 | 14 | T/C (Mus musculus [4]): 24%; MTD (Mus musculus [2]): 100 mg/kg; Body weight change (Mus musculus [5]; 100 mg/kg): 7.4% and 12%; Ratio (Mus musculus [6]): 0; Ratio (Mus musculus [7]): 0; Body weight change (Mus musculus [8]): -4.6%; Body weight change (Mus musculus [9]): -5.5%; Body weight change (Mus musculus [10]): -8.1%; T/C (Mus musculus [11]; 100 mg/kg): 9% and 22%; T/C (Mus musculus [12]): 38%; Ratio (Mus musculus [13]): 0; T/C (Mus musculus [14]): 64% |
| O=C(/C=C/c1ccc(CNCCc2cc3ccccc3[nH]2)cc1)NO | 40 | 540 | 46 |  |
| Cc1nc2ccccc2n1CCNCc1ccc(/C=C/C(=O)NO)cc1 | 200 | 2750 | 38 |  |
| CC(C)N(CCc1c[nH]c2ccccc12)Cc1ccc(/C=C/C(=O)NO)cc1 |  | 30 |  | MTD (Mus musculus [2]): 25 mg/kg; Body weight change (Mus musculus [9]): -4.1%; T/C (Mus musculus [12]): 29% |
| O=C(/C=C/c1ccc(NCCCc2c[nH]c3ccccc23)cc1)NO | 480 | 820 | 262 |  |

| SMILES | IC50 (HCT-116) [nM] | IC50 (NCI-H1299) [nM] | IC50 (Histone deacetylase) [nM] | also measured |
| --- | --- | --- | --- | --- |
| O=C(/C=C/c1ccc(CN(CCc2c[nH]c3ccccc23)C2CCCCC2)cc1)NO | 17 | 40 | 20 |  |
| O=C(/C=C/c1ccc(CNCCCCc2c[nH]c3ccccc23)cc1)NO | 30 | 480 | 37 |  |
| O=C(/C=C/c1ccc(CN(CCOC(=O)NCc2ccoc2)CCc2c[nH]c3ccccc23)cc1)NO | 15 | 180 | 370 |  |
| O=C(/C=C/c1ccc(CN(CCCc2ccccc2)Cc2ccccn2)cc1)NO | 740 | 2740 | 278 |  |
| O=C(/C=C/c1ccc(CNCc2cc3ccccc3[nH]2)cc1)NO | 50 | 940 | 51 |  |
| O=C(/C=C/c1ccc(CN2CCc3c([nH]c4ccccc34)C2)cc1)NO | 430 | 2900 | 118 |  |
| O=C(/C=C/c1ccc(CNCCn2c3ccccc3c3ccccc32)cc1)NO | 10 | 100 | 66 | MTD (Mus musculus [16]): 10 mg/kg; Body weight change (Mus musculus [19]): -3.7%; T/C (Mus musculus [14]): 85% |
| O=C(/C=C/c1ccc(CN(CCCc2ccccc2)Cc2cccnc2)cc1)NO | 420 | 1700 | 164 |  |
| O=C(/C=C/c1ccc(CNCCCc2ccccc2)cc1)NO | 50 | 800 | 150 | MTD (Mus musculus [16]): 45 mg/kg; Body weight change (Mus musculus [20]): -3.1%; T/C (Mus musculus [21]): 86% |
| O=C(/C=C/c1ccc(CNCCc2ccc3c(c2)OCO3)cc1)NO | 50 | 500 | 30 |  |
| O=C(/C=C/c1ccc(CN(CCc2c[nH]c3ccccc23)C(CO)CO)cc1)NO | 160 | 2500 | 52 |  |
| Cn1cc(CCNCc2ccc(/C=C/C(=O)NO)cc2)c2ccccc21 | 10 | 170 | 23 | T/C (Mus musculus [22]): 15%; Body weight change (Mus musculus [23]): -3.2%; MTD (Mus musculus [16]): 75 mg/kg |
| O=C(/C=C/c1ccc(CN[C@H](CO)Cc2c[nH]c3ccccc23)cc1)NO | 50 | 810 | 27 |  |
| O=C(/C=C/c1ccc(CNCCc2c[nH]c3ccccc23)cc1)NO |  | 400 |  | T/C (Mus musculus [4]): 13%; MTD (Mus musculus [2]): 100 mg/kg; Body weight change (Mus musculus [5]): -9.4%; Body weight change (Mus musculus [8]): -10.2%; Body weight change (Mus musculus [9]): -7%; Body weight change (Mus musculus [10]): -7.3%; T/C (Mus musculus [11]): 17%; T/C (Mus musculus [12]): 40%; T/C (Mus musculus [14]): 56% |
| O=C(/C=C/c1ccc(CN(CCO)CCc2cnc3ccccc3c2)cc1)NO | 40 | 530 | 24 | T/C (Mus musculus [4]): 78%; MTD (Mus musculus [2]): 50 mg/kg; Body weight change (Mus musculus [10]): 3.1% |
| Nc1ccccc1NC(=O)c1ccc(CNC(=O)OCc2ccccc2)cc1 | 670 | 6820 | > 10000 |  |
| O=C(/C=C/c1ccc(CN[C@@H](CO)Cc2c[nH]c3ccccc23)cc1)NO | 40 | 750 | 40 |  |
| O=C(/C=C/c1ccc(CN(CCc2c[nH]c3ccccc23)Cc2ccccc2)cc1)NO | 120 | 2060 | 85 |  |
